# Legend:
# [1] = tested on: NCI-H460; experiment: Antitumor activity against human NCI-H460 cells in xenograft model assessed as difference between median time to endpoint time of treated versus control group at 62.5 mg/kg; type: functional
# [2] = tested on: A2780; experiment: Anticancer activity against human A2780 cells assessed as cell growth inhibition measured after 72 hrs by DAPI staining based analysis; type: functional
# Summary of the method: (§1)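 Cells were seeded and, after 24 h, DNA content was read as T0. Cells were then exposed to varying drug concentrations for a further 72 h (T72). Fixed cells were DAPI-stained and DNA content measured by automated imaging. T72 values were normalized to T0. GI50 is the concentration giving 50% growth inhibition between T0 and Ymax, obtained by curve fitting.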
# [3] = tested on: MCF-10A; experiment: Anticancer activity against human MCF-10A cells assessed as cell growth inhibition measured after 72 hrs by DAPI staining based analysis; type: functional
# [4] = tested on: HN5; experiment: Anticancer activity against human HN5 cells assessed as cell doubling measured for 72 hrs by DAPI staining based analysis; type: functional
# [5] = tested on: SN12C; experiment: Anticancer activity against human SN12C cells assessed as cell doubling measured for 72 hrs by DAPI staining based analysis; type: functional
# [6] = molecular target: Centromere-associated protein E (Homo sapiens, UniProt Q02224, I182L/T183A); experiment: Binding affinity to human CENP-E I182L/T183A mutant assessed as inhibition constant
# [7] = tested on: MIA PaCa-2; experiment: Anticancer activity against human MIA PaCa-2 cells assessed as cell doubling measured for 72 hrs by DAPI staining based analysis; type: functional
# [8] = tested on: SCC-25; experiment: Anticancer activity against human SCC-25 cells assessed as cell doubling measured for 72 hrs by DAPI staining based analysis; type: functional
# [9] = tested on: AGS; experiment: Anticancer activity against human AGS cells assessed as cell doubling measured for 72 hrs by DAPI staining based analysis; type: functional
# [10] = tested on: MDA-MB-231; experiment: Anticancer activity against human MDA-MB-231 cells assessed as cell growth inhibition measured after 72 hrs by DAPI staining based analysis; type: functional
# [11] = tested on: MDA-MB-231; experiment: Antitumor activity against human MDA-MB-231 cells in xenograft model assessed as tumor growth delay at 125 mg/kg relative to control; type: functional
# [12] = Anticancer activity against human BC-2 cells assessed as cell growth inhibition measured after 72 hrs by DAPI staining based analysis; type: functional; summary of the method: as §1
# [13] = molecular target: Centromere-associated protein E (Homo sapiens, UniProt Q02224, I182L); experiment: Binding affinity to human CENP-E I182L mutant assessed as inhibition constant
# [14] = tested on: A549; experiment: Anticancer activity against human A549 cells assessed as cell growth inhibition measured after 72 hrs by DAPI staining based analysis; type: functional; summary of the method: as §1
# [15] = tested on: COLO 205; experiment: Anticancer activity against human COLO 205 cells assessed as cell growth inhibition measured after 72 hrs by DAPI staining based analysis; type: functional
# Summary of the method: (§2)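 Cells were seeded, and DNA content at 24 h after seeding (T0) was read by imaging of fixed, DAPI-stained cells. Cells were then exposed to a range of drug concentrations for a further 72 h (T72) and DNA content was read again. T72 values were normalized to T0, and GI50 was taken from curve fits as the concentration giving 50% growth inhibition relative to T0 and Ymax.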
# [16] = tested on: A-431; experiment: Anticancer activity against human A-431 cells assessed as cell growth inhibition measured after 72 hrs by DAPI staining based analysis; type: functional; summary of the method: as §1
# [17] = tested on: CGTH-W-1; experiment: Anticancer activity against human CGTH-W-1 cells assessed as cell doubling measured for 72 hrs by DAPI staining based analysis; type: functional
# [18] = tested on: BV-173; experiment: Anticancer activity against human BV-173 cells assessed as cell growth inhibition measured after 72 hrs by DAPI staining based analysis; type: functional; summary of the method: as §2
# [19] = tested on: MOLT-16; experiment: Anticancer activity against human MOLT-16 cells assessed as cell growth inhibition measured after 72 hrs by DAPI staining based analysis; type: functional
# [20] = tested on: EFM-19; experiment: Anticancer activity against human EFM-19 cells assessed as cell growth inhibition measured after 72 hrs by DAPI staining based analysis; type: functional
# Summary of the method: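 Cells seeded, DAPI-stained DNA content of fixed cells read by imaging 24 h after seeding (T0), and again after a further 72 h exposure to a range of drug concentrations (T72). T72 values were normalized to T0. Curve fits gave the concentration producing 50% growth inhibition relative to T0 and Ymax (GI50).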
# [21] = Anticancer activity against human SCC-13 cells assessed as cell growth inhibition measured after 72 hrs by DAPI staining based analysis; type: functional
# [22] = tested on: DB; experiment: Anticancer activity against human DB cells assessed as cell doubling measured for 72 hrs by DAPI staining based analysis; type: functional
# [23] = tested on: U2OS; experiment: Anticancer activity against human U2OS cells assessed as cell growth inhibition measured after 72 hrs by DAPI staining based analysis; type: functional
# [24] = tested on: SNU-398; experiment: Anticancer activity against human SNU-398 cells assessed as cell growth inhibition measured after 72 hrs by DAPI staining based analysis; type: functional
# [25] = tested on: UACC-62; experiment: Anticancer activity against human UACC-62 cells assessed as cell doubling measured for 72 hrs by DAPI staining based analysis; type: functional
# [26] = tested on: NCI-H157; experiment: Anticancer activity against human NCI-H157 cells assessed as cell doubling measured for 72 hrs by DAPI staining based analysis; type: functional
# [27] = Binding affinity to human CENP-E T183A/K184T mutant assessed as inhibition constant
# [28] = tested on: HeLa; experiment: Anticancer activity against human HeLa cells assessed as cell growth inhibition measured after 72 hrs by DAPI staining based analysis; type: functional
# [29] = tested on: HPAF-II; experiment: Anticancer activity against human HPAF-II cells assessed as cell growth inhibition measured after 72 hrs by DAPI staining based analysis; type: functional
# [30] = tested on: RXF 393; experiment: Anticancer activity against human RXF 393 cells assessed as cell doubling measured for 72 hrs by DAPI staining based analysis; type: functional
# [31] = tested on: IGROV-1; experiment: Anticancer activity against human IGROV-1 cells assessed as cell growth inhibition measured after 72 hrs by DAPI staining based analysis; type: functional
# [32] = tested on: SNU-423; experiment: Anticancer activity against human SNU-423 cells assessed as cell growth inhibition measured after 72 hrs by DAPI staining based analysis; type: functional
# [33] = tested on: BT-20; experiment: Anticancer activity against human BT-20 cells assessed as cell doubling measured for 72 hrs by DAPI staining based analysis; type: functional
# [34] = tested on: MX1; experiment: Anticancer activity against human MX1 cells assessed as cell growth inhibition measured after 72 hrs by DAPI staining based analysis; type: functional
# [35] = tested on: GCT; experiment: Anticancer activity against human GCT cells assessed as cell doubling measured for 72 hrs by DAPI staining based analysis; type: functional
# [36] = tested on: MDA-MB-435; experiment: Anticancer activity against human MDA-MB-435 cells assessed as cell growth inhibition measured after 72 hrs by DAPI staining based analysis; type: functional
# [37] = tested on: HCC70; experiment: Anticancer activity against human HCC70 cells assessed as cell doubling measured for 72 hrs by DAPI staining based analysis; type: functional
# [38] = tested on: SNB-75; experiment: Anticancer activity against human SNB-75 cells assessed as cell doubling measured for 72 hrs by DAPI staining based analysis; type: functional
# [39] = tested on: COLO 205; experiment: Antitumor activity against human COLO 205 cells in xenograft model assessed as tumor growth delay at 62.5 mg/kg relative to control; type: functional
# [40] = tested on: MC-IXC; experiment: Anticancer activity against human MC-IXC cells assessed as cell doubling measured for 72 hrs by DAPI staining based analysis; type: functional
# Chain of Centromere-associated protein E (Homo sapiens, UniProt Q02224, I182L/T183A) (Q02224 whole entry I182L/T183A): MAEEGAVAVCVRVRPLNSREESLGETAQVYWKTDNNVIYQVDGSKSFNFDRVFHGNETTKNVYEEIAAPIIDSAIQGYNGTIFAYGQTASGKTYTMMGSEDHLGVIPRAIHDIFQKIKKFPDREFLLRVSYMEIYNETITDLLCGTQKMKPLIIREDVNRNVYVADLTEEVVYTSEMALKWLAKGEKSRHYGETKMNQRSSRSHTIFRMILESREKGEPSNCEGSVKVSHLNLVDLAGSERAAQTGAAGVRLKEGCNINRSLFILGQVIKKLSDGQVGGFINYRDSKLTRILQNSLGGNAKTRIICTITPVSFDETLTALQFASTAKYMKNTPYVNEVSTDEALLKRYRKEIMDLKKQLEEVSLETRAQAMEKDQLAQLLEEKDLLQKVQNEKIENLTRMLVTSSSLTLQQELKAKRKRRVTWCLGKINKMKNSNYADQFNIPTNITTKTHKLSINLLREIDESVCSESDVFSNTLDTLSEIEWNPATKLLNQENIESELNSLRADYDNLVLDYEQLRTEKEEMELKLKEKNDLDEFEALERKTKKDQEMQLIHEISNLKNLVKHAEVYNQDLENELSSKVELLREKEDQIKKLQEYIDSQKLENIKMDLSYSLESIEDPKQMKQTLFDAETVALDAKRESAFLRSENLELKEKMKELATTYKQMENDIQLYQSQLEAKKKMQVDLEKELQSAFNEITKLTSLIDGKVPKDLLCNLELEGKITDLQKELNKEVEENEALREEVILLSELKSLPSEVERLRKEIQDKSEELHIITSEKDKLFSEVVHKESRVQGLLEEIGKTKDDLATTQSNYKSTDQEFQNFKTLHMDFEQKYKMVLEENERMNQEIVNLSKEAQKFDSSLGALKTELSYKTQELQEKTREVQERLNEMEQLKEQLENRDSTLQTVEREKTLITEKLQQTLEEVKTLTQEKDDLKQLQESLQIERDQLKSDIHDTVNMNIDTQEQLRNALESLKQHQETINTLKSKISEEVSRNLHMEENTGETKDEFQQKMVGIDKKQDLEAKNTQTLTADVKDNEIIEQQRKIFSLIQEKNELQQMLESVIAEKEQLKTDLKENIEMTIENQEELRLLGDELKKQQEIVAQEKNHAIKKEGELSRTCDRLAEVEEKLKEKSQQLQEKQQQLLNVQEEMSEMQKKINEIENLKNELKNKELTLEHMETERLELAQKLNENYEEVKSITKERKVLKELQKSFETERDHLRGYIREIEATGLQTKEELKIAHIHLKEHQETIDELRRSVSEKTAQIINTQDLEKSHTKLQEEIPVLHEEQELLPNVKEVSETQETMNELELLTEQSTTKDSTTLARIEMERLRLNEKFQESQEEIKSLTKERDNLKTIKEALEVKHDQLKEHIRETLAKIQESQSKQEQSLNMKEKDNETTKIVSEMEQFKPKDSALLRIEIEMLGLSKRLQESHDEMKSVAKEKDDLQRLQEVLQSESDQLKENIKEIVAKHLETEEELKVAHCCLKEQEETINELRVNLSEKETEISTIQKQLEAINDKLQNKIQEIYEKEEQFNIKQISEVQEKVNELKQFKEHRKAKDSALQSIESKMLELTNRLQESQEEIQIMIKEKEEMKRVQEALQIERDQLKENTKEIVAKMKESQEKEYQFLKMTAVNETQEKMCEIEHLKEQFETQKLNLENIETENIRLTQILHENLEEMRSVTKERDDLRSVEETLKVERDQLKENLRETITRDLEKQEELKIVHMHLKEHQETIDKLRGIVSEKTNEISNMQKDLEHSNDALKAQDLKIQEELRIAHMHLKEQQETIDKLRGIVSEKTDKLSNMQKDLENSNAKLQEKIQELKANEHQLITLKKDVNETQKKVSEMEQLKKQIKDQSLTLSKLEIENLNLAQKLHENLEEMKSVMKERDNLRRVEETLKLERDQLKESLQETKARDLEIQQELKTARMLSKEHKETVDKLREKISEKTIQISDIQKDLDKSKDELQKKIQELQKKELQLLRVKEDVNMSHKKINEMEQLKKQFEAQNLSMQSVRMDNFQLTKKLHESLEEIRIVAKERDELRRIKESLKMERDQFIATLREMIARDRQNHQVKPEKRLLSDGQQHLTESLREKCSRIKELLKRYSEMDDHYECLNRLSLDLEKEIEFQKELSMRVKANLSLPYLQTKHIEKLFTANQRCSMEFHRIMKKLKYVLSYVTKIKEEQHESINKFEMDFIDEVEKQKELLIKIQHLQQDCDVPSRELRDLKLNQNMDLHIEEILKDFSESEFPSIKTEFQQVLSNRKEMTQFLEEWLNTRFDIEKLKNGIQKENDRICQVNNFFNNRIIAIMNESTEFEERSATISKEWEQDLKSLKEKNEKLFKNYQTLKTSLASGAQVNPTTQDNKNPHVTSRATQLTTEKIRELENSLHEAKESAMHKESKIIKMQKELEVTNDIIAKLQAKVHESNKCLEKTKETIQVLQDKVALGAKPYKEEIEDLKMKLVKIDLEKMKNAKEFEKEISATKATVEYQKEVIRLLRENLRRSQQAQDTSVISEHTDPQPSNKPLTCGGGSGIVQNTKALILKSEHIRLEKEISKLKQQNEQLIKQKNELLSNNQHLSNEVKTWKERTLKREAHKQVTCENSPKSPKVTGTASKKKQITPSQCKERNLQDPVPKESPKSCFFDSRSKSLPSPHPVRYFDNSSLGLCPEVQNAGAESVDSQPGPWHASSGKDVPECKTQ
# Chain of Centromere-associated protein E (Homo sapiens, UniProt Q02224, I182L) (Q02224 whole entry I182L): as the sequence (Q02224 whole entry I182L/T183A) above, with A183T counted along it
compound,measurement,setting,value
CC(C)Oc1ccc(C(=O)N[C@H](CNC(=O)CN(C)C)Cc2ccc(-c3cn4cccc([C@H](C)O)c4n3)cc2)cc1Cl [GSK-923295A],Time,[1],15.4 days
same,GI50,[2],13 nM
same,GI50,[3],16 nM
same,Activity,[4],3.38
same,Activity,[5],2.47
same,Ki,[6],61 nM
same,Activity,[7],3.72
same,Activity,[8],2.99
same,Activity,[9],2.95
same,GI50,[10],5020 nM
same,Activity,[11],99%
same,GI50,[12],45 nM
same,Ki,[13],14 nM
same,GI50,[14],21 nM
same,GI50,[15],25 nM
same,GI50,[16],21 nM
same,Activity,[17],3.66
same,GI50,[18],56 nM
same,GI50,[19],47 nM
same,GI50,[20],28 nM
same,GI50,[21],58 nM
same,Activity,[22],2.76
same,GI50,[23],45 nM
same,GI50,[24],27 nM
same,Activity,[25],2.12
same,Activity,[26],2.6
same,Ki,[27],11 nM
same,GI50,[28],20 nM
same,GI50,[29],5030 nM
same,Activity,[30],1.2
same,GI50,[31],31 nM
same,GI50,[32],34 nM
same,Activity,[33],4.17
same,GI50,[34],30 nM
same,Activity,[35],2.3
same,GI50,[36],30 nM
same,Activity,[37],1.35
same,Activity,[38],1.37
same,Activity,[39],122%
same,Activity,[40],2.67

# Source: ChEMBL document CHEMBL5705890, “Antitumor activity of an allosteric inhibitor of centromere-associated protein-E” (Proc Natl Acad Sci U S A, 2010)
